{
  "source": "ChEMBL document CHEMBL1121884",
  "about": "“Piperazinylquinoxalines with central serotoninmimetic activity” (1981)",
  "type_in_all_cases": "functional",
  "key": {"[1]": {"tested_on": "Rattus norvegicus", "test": "Ability to elicit head twitches in rats a response characteristic of a serotonin mimetic action in the central nervous system was measured after 4 mg/kg of ip administration; 4/12", "conditions": "route intraperitoneal", "how_it_was_run": "(§1)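 Female Sprague-Dawley rats (150-250 g), compound given ip in 1% methylcellulose vehicle, dose as base weight; quantal scoring of rats showing at least one head twitch during a 2-min observation beginning 30 min after dosing; usually six rats per dose level; vehicle controls run.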"}, "[2]": {"tested_on": "Rattus norvegicus", "test": "Ability to elicit head twitches in rats a response characteristic of a serotonin mimetic action in the central nervous system was measured after 0.4 mg/kg of ip administration; 0/12", "conditions": "route intraperitoneal", "how_it_was_run": "as §1"}, "[3]": {"tested_on": "Rattus norvegicus", "test": "Ability to elicit head twitches in rats a response characteristic of a serotonin mimetic action in the central nervous system after 40 mg/kg of ip administration; 0/12", "conditions": "route intraperitoneal", "how_it_was_run": "as §1"}, "[4]": {"tested_on": "Rattus norvegicus", "test": "Serotonin neuronal reuptake blocking activity was determined by the antagonism of the head twitch response induced in rats with p-chloromethamphetamine (PCMA) after 40 mg/kg of ip administration; 8/12", "conditions": "route intraperitoneal", "how_it_was_run": "(§2)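 Female Sprague-Dawley rats (150-250 g) dosed ip with compound (1% methylcellulose vehicle, dose as base weight), then p-chloromethamphetamine 6.0 mg/kg ip 1 h later; head twitches observed 30 min after PCMA; scored as rats not twitching; usually six rats per dose; ED50 = dose antagonizing PCMA head twitch in 50% of animals, with 95% confidence limits.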"}, "[5]": {"tested_on": "Rattus norvegicus", "test": "Serotonin neuronal reuptake blocking activity was determined by the antagonism of the head twitch response induced by treatment of rats with p-chloromethamphetamine (PCMA) after 0.4 mg/kg of ip administration; 1/12", "conditions": "route intraperitoneal", "how_it_was_run": "as §2"}, "[6]": {"tested_on": "Rattus norvegicus", "test": "Serotonin neuronal reuptake blocking activity was determined by the antagonism of the head twitch response induced by treatment of rats with p-chloromethamphetamine (PCMA) after 4 mg/kg of ip administration; 2/12", "conditions": "route intraperitoneal", "how_it_was_run": "as §2"}, "[7]": {"target": "T1, Serotonin (5-HT) receptor (Rattus norvegicus) (UniProt P35563+P35365+P32305+P31388+Q9JJ16+P28564+P30994+Q62758+P08909+P14842+P30940+P35364+P19327+P28565)", "test": "(§3) Ability to elicit head twitches in rats (a serotonin mimetic response)", "design": "concentration or dose not given beside the values", "how_it_was_run": "as §1"}, "[8]": {"target": "T1, Serotonin (5-HT) receptor (Rattus norvegicus)", "test": "as §3", "design": "concentration or dose not given beside the values", "how_it_was_run": "as §1", "remark": "listed apart in the source"}, "[9]": {"tested_on": "Rattus norvegicus", "test": "Serotonin neuronal reuptake blocking activity was determined by the antagonism of the head twitch response induced by treatment of rats with p-chloromethamphetamine (PCMA) after 4 mg/kg of ip administration", "conditions": "route intraperitoneal", "how_it_was_run": "as §2"}, "[10]": {"target": "Sodium-dependent serotonin transporter (Rattus norvegicus) (UniProt P31652)", "sequence (P31652 whole entry)": "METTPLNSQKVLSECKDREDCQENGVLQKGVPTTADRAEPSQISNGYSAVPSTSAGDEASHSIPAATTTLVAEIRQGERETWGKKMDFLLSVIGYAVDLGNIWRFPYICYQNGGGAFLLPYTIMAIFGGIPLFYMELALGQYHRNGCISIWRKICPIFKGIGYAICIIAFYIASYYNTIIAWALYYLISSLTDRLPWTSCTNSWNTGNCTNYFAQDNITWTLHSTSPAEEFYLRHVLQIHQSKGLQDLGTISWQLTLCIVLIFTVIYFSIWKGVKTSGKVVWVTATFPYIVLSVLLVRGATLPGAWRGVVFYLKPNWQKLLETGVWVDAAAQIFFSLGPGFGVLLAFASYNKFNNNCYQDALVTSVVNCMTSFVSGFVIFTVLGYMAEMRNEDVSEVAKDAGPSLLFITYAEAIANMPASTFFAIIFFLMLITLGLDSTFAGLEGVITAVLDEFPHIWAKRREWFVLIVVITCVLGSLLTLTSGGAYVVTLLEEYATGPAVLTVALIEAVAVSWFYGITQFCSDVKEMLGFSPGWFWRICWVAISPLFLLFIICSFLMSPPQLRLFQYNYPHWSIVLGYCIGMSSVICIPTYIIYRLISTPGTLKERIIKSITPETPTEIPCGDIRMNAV", "test": "Serotonin neuronal reuptake blocking activity was determined by the antagonism of the head twitch response induced in rats", "design": "concentration or dose not given beside the values", "how_it_was_run": "as §2"}, "[11]": {"target": "T1, Serotonin (5-HT) receptor (Rattus norvegicus)", "test": "as §3", "design": "concentration or dose not given beside the values", "how_it_was_run": "as §1", "remark": "listed apart in the source"}, "[12]": {"tested_on": "Rattus norvegicus", "test": "Serotonin neuronal reuptake blocking activity was determined by the antagonism of the head twitch response induced by treatment of rats with p-chloromethamphetamine (PCMA) after 0.4 mg/kg of ip administration", "conditions": "route intraperitoneal", "how_it_was_run": "as §2"}, "[13]": {"tested_on": "Rattus norvegicus", "test": "Ability to elicit head twitches in rats a response characteristic of a serotonin mimetic action in the central nervous system after 40 mg/kg of ip administration; 3/10", "conditions": "route intraperitoneal"}, "[14]": {"tested_on": "Rattus norvegicus", "test": "Serotonin neuronal reuptake blocking activity was determined by the antagonism of the head twitch response induced by treatment of rats with p-chloromethamphetamine (PCMA) after 0.4 mg/kg of ip administration; 6/10", "conditions": "route intraperitoneal", "how_it_was_run": "(§4)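 Female Sprague-Dawley rats (150-250 g) dosed ip with compound in 1% methylcellulose vehicle. p-Chloromethamphetamine 6.0 mg/kg ip was given 1 h later, and head movements were observed 30 min after that. Scored as number of rats not showing head twitches. Six rats per dose unless otherwise noted. Doses expressed as base weight.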"}, "[15]": {"tested_on": "Rattus norvegicus", "test": "Ability to elicit head twitches in rats a response characteristic of a serotonin mimetic action in the central nervous system was measured after 4 mg/kg of ip administration; 2/10", "conditions": "route intraperitoneal"}, "[16]": {"tested_on": "Rattus norvegicus", "test": "Ability to elicit head twitches in rats a response characteristic of a serotonin mimetic action in the central nervous system was measured after 0.4 mg/kg of ip administration; 0/10", "conditions": "route intraperitoneal"}, "[17]": {"tested_on": "Rattus norvegicus", "test": "Serotonin neuronal reuptake blocking activity was determined by the antagonism of the head twitch response induced in rats with p-chloromethamphetamine (PCMA) after 40 mg/kg of ip administration;9/10", "conditions": "route intraperitoneal", "how_it_was_run": "as §4"}, "[18]": {"tested_on": "Rattus norvegicus", "test": "Serotonin neuronal reuptake blocking activity was determined by the antagonism of the head twitch response induced by treatment of rats with p-chloromethamphetamine (PCMA) after 4 mg/kg of ip administration; 7/10", "conditions": "route intraperitoneal", "how_it_was_run": "as §4"}, "[19]": {"target": "Sodium-dependent serotonin transporter (Rattus norvegicus) (UniProt P31652)", "test": "(§5) Serotonin neuronal reuptake blocking activity was determined by the antagonism of the head twitch response induced by treatment of rats", "design": "concentration or dose not given beside the values", "how_it_was_run": "as §2"}, "[20]": {"target": "Sodium-dependent serotonin transporter (Rattus norvegicus) (UniProt P31652)", "test": "as §5", "design": "concentration or dose not given beside the values", "how_it_was_run": "as §2", "remark": "listed apart in the source"}, "[21]": {"tested_on": "Rattus norvegicus", "test": "Serotonin neuronal reuptake blocking activity was determined by the antagonism of the head twitch response induced in rats with p-chloromethamphetamine (PCMA) after 40 mg/kg of ip administration; 2/4", "conditions": "route intraperitoneal", "how_it_was_run": "as §2"}},
  "data": [
    {"smiles": "Cc1ccc2nc(N3CCNCC3)cnc2c1.Cl", "values": [
      {"measurement": "Activity", "setting": "[1]", "value": 4},
      {"measurement": "Activity", "setting": "[2]", "value": 0},
      {"measurement": "Activity", "setting": "[3]", "value": 0},
      {"measurement": "PCMA antagonism", "setting": "[4]", "value": 8},
      {"measurement": "PCMA antagonism", "setting": "[5]", "value": 1},
      {"measurement": "PCMA antagonism", "setting": "[6]", "value": 2}
    ]},
    {"smiles": "Nc1ccc2nc(N3CCNCC3)cnc2c1", "values": [
      {"measurement": "Activity", "setting": "[7]", "value": 2},
      {"measurement": "Activity", "setting": "[8]", "value": 0},
      {"measurement": "PCMA antagonism", "setting": "[9]", "value": 4},
      {"measurement": "PCMA antagonism", "setting": "[10]", "value": 3},
      {"measurement": "Activity", "setting": "[11]", "value": 1},
      {"measurement": "PCMA antagonism", "setting": "[12]", "value": 2}
    ]},
    {"smiles": "Cl.FC(F)(F)c1ccc2nc(N3CCNCC3)cnc2c1", "values": [
      {"measurement": "Activity", "setting": "[13]", "value": 3},
      {"measurement": "PCMA antagonism", "setting": "[14]", "value": 6},
      {"measurement": "Activity", "setting": "[15]", "value": 2},
      {"measurement": "Activity", "setting": "[16]", "value": 0},
      {"measurement": "PCMA antagonism", "setting": "[17]", "value": 9},
      {"measurement": "PCMA antagonism", "setting": "[18]", "value": 7}
    ]},
    {"smiles": "Cl.Clc1cccc2nc(N3CCNCC3)cnc12", "values": [
      {"measurement": "Activity", "setting": "[7]", "value": 2},
      {"measurement": "PCMA antagonism", "setting": "[19]", "value": 0},
      {"measurement": "Activity", "setting": "[8]", "value": 0},
      {"measurement": "Activity", "setting": "[11]", "value": 0},
      {"measurement": "PCMA antagonism", "setting": "[20]", "value": 0},
      {"measurement": "PCMA antagonism", "setting": "[21]", "value": 2}
    ]}
  ]
}
